NPY-Y1 PAM-ag: potentiates or activates human NPY-Y1 receptor. activation, % at 3.6 µM. 220,000 tested, 0.37% active. AID 1304. NPY-Y1 expressing cells, potentiator/agonist activation. P25929; in the data active = activation above about 33%, passing the limit was not always enough;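 also: cells stimulated with NPY at EC10 then isoproterenol at EC100; 0% = low agonist plus stimulus and 100% = saturating agonist plus stimulus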
NPY2 pot ag: potentiates or activates human NPY-Y2 receptor | AID 1359 | P49146 | cells expressing NPY-Y2, potentiator/agonist read-out | 220,000 tested, 0.45% active | activation, % at 3.6 µM; in the data active = activation above about 27%;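 also: cells stimulated with NPY near EC25 plus isoproterenol at EC100; 0% = vehicle plus submaximal agonist and 100% = vehicle plus saturating agonist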
NPY-Y2 antag: blocks the human neuropeptide Y Y2 receptor | P49146 | NPY-Y2 expressing cells, antagonist mode | inhibition, % at 2.7 µM | 140,000 tested, 0.99% active; in the data active = inhibition above about 17%;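 also: 0% = vehicle with agonist challenge and 100% = reference antagonist with challenge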
S1P4 ag: human S1P4 receptor agonism; O95977; S1P4-expressing cell line, agonist reporter assay; activation, % at 4.98 µM; 220,000 tested, 0.35% active; AID 1509; in the data active = activation above about 11%;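 also: 0% = DMSO vehicle and 100% = reference agonist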
Target sequence (O95977 whole entry, looked up): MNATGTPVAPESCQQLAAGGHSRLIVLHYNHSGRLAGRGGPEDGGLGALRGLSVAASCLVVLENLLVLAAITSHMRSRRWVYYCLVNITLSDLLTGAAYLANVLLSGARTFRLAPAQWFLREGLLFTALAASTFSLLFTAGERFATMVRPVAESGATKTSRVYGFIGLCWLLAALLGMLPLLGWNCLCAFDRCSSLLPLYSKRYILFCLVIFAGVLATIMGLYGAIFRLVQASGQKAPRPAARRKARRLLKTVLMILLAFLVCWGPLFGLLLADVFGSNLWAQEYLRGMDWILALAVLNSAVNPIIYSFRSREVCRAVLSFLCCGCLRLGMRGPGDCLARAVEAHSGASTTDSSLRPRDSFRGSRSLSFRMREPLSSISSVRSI
NPY-Y1 antag: NPY-Y1 (human) receptor antagonism; P25929; HEK293-CNG Y1 cells, membrane potential fluorescence; NPY at EC95, then isoproterenol; inhibition, % at 3.6 µM; 200,000 tested, 1% active; AID 1040;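 active = inhibition above the campaign mean inhibition of all tested compounds plus 3 SD, cut at about 20% in these data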;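 also: 0% = DMSO wells given NPY plus isoproterenol and 100% = isoproterenol alone without NPY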
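Assay system: HEK293 cells with Y1 receptor plus CNG channel | Probe or stimulus: NPY (25 nM), isoproterenol (1 µM), Ro 20-1724 (25 µM) | Timing: Compound incubation 1 h at room temperature, readout 45 min post-stimulation | Measured by: Membrane-potential fluorescent dye readout | Benchmarks: High control isoproterenol alone, low control NPY with isoproterenol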
S1P4 antagonist: antagonists of human S1P4 receptor | S1P4-expressing cells, antagonist mode, reporter read-out | inhibition, % at 4.98 µM | 220,000 tested, 0.26% active | AID 1510; in the data active = inhibition above about 29%;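 also: 0% = wells stimulated with agonist and 100% = vehicle wells without agonist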
Numbers without * were called inactive; . = no result shown. A selection: hits, their analogues and other compounds. The true share with any hit is near 2.4%.

SMILES	NPY-Y1 PAM-ag	NPY2 pot ag	NPY-Y2 antag	S1P4 ag	NPY-Y1 antag	S1P4 antagonist
CC(Cc1ccccc1)NC(=O)/C=C/c1ccc([N+](=O)[O-])cc1 (configuration not stated)	1	3	0	-3	0	-6
CCOc1ccc(CNC2CCCc3ccccc32)cc1 (configuration not stated)	10	9	.	-1	7	-10
Cc1ccc(C(O)(C(=O)NN(C(=O)c2ccccc2)c2ccccc2)c2ccc(C)cc2)cc1	-16	3	48*	-1	59*	4
CCCN(CCC)C1=CC(=[N+]2CCCC2)CC(C)(C)C1	-21	16	24*	1	34*	-4
CN(CCOC(=O)/C=C/c1ccccc1)C(C)(C)C	-6	-7	5	-1	4	-9
Cc1c(Cc2c(Cl)cccc2Cl)c(=O)ccn1C(C)c1ccccc1 (configuration not stated)	-5	2	22*	3	20	0
COn1c(SCc2cccnc2)nc2ccccc2c1=O	-3	-18	1	0	5	7
CC(=O)Nc1nonc1-c1nc2ccccc2n1CCC(C)C	-72	-17	18*	-1	43*	-1
CCN1/C(=C2\OC(=S)N(C)C2=O)C=Cc2ccccc21	5	-6	.	2	-4	-9
CSCC[C@H](NC(=O)c1ccc(Cl)c([N+](=O)[O-])c1)c1nc2ccccc2[nH]1	38	9	-3	-1	-4	4
Cc1ccc(N(CC(=O)N/N=C/c2cc(C)n(-c3ccccc3)c2C)S(C)(=O)=O)c(C)c1	-9	2	-1	0	4	-27
COc1ccc(NC(=O)/C(Cl)=C(/Cl)S(=O)Cc2ccc(Cl)cc2)cn1 (configuration not stated)	-2	-4	.	4	2	52*
CCOc1ccccc1N1CCN(C2=C(NS(=O)(=O)c3cccs3)C(=O)c3ccccc3C2=O)CC1	50*	43*	-12	1	-14	-1
CCOc1cc(/C=C2/COc3ccccc3C2=O)ccc1OCC(=O)N(C)C	0	0	.	-5	-7	37*
CC(=O)SC(C)CC(=O)Nc1ccccc1 (configuration not stated)	42*	34*	-7	0	-19	-6
CCc1ccc(OCC(=O)NC(NC(=S)Nc2ccccc2C)C(Cl)(Cl)Cl)cc1 (configuration not stated)	-1	3	19*	-2	21*	-4
Cc1cccc(OCC(=O)Nc2ccc3c(c2)OCO3)c1C	-22	-7	7	0	-1	-5
Nc1ccc(N=Nc2ccccc2)c2ccccc12	50*	56*	.	-1	.	20
Cc1csc(NC(=O)CS(=O)(=O)c2ccccc2)n1	-6	7	.	1	5	-8
C1CCN(c2nc(N3CCCC3)nc(N3CCNCC3)n2)C1	79*	69*	3	-1	-8	7
COC(=O)C(Cc1ccccc1)NC(=O)C12CC3CC(CC(C3)C1)C2 (configuration not stated)	12	5	1	2	0	3
Cc1ccc(Nc2nc(NCC3CCCO3)nc(N)c2[N+](=O)[O-])cc1 (configuration not stated)	12	-12	0	-1	7	-20
O=C(/C=C/c1ccc(F)cc1)NCCc1ccc2c(c1)OCCO2	-14	-20	14	-2	11	-21
Cn1cc(Br)c(-c2cccc(NC(=O)CCC(=O)O)c2)n1	9	-18	.	0	.	22
O=[N+]([O-])c1ccccc1Nc1c2ccccc2nc2ccccc12	50*	49*	.	2	-8	0
SMILES	NPY-Y1 PAM-ag	NPY2 pot ag	NPY-Y2 antag	S1P4 ag	NPY-Y1 antag	S1P4 antagonist
N=c1c2c(-c3ccccc3)c(-c3ccccc3)n(Cc3ccco3)c2ncn1Cc1ccco1	33	22	32*	1	22*	-25
CC(=O)Oc1ccc(N2C(=O)C3C4C=CC(CO)(O4)C3C2=O)cc1 (configuration not stated)	4	-1	2	2	11	-7
NC(=O)N=Nc1c2[nH]c3ccccc3nc-2c2ccccc12	18	26	.	0	.	-82
CC(CCc1ccccc1)NC(=O)/C=C/c1ccc(Cl)cc1 (configuration not stated)	-47	-21	21*	0	32*	2
Brc1ccc(-c2csc(/N=C/N3CCOCC3)n2)cc1	-23	-12	8	-2	35*	0
COc1ccc(CNc2nc(SCC(=O)NCc3ccco3)nc3ccccc23)cc1	-72	-30	50*	0	30*	-6
CC(=O)n1nc(-c2ccccc2)nc1NCc1ccc(F)cc1	0	16	6	-1	6	8
Cc1cc(C)cc(NC(=O)Nc2ccc(-n3ccc(C(F)(F)F)n3)cc2)c1	40	13	.	-1	.	5
COC(=O)c1ccc(COC(=O)CNC(=O)c2ccco2)cc1	0	-4	2	-1	9	-27
CC(=O)ONC(=Nc1ccccc1)c1nonc1N	17	-27	.	0	.	8
CC1(C)c2ssc(=S)c2-c2ccccc2N1C(=O)CSC1=NCCS1	39	34*	-4	1	-5	-25
CCOC(=O)N1CCN(CC(O)COc2ccccc2C(C)C)CC1 (configuration not stated)	79*	59*	2	0	-10	-4
CC(=O)N1CN(C2CCCC2)Cc2c1sc1c2CCCC1	-18	-4	18*	-2	24*	14
CCOC(=O)C1=NOC2C3CC(C12)C1C(=O)N(CCc2ccc(OC)c(OC)c2)C(=O)C31 (configuration not stated)	12	13	.	-1	.	-16
COc1ccc(C2C(C(=O)Nc3cc(OC)c(OC)c(OC)c3)c3ccccc3C(=O)N2C)cc1 (configuration not stated)	37*	31*	.	1	-1	-11
N#Cc1c(N)nc2c3c(sc(=N)c2c1N)NC(=O)CC3c1ccccc1 (configuration not stated)	-30	-19	19*	0	23*	4
CCOCCCNC(=O)CCCC1=NS(=O)(=O)c2ccccc2N1	3	-2	1	-2	3	-7
CCC(=O)Nc1ccccc1C(=O)OC(c1ccccc1)c1ccccc1	-24	-4	24*	1	27*	-19
O=C1C(NS(=O)(=O)c2cccs2)=C(N2CCN(Cc3ccccc3)CC2)C(=O)c2ccccc21	60*	40*	.	-1	.	3
CCCC(=O)Nc1c(-c2ccccc2)c(=O)c(C)nn1-c1ccc(C)cc1	-2	-6	.	-1	.	10
CSc1nc(N)nc(C2CC2)n1	16	2	.	2	.	10
COc1ccc(-c2cc(C(F)(F)F)nc(S(=O)(=O)CCCC(=O)Nc3cccc(O)c3)n2)cc1OC	-10	-28	.	-1	17	11
